Where “and” joins values, the source holds several entries; their conditions need not be identical. Equal entries are not always repeated.
The molecules below were run on U2OS (assay: Multiplex assay against U2OS). Settings: human, 12 h, 1 µM, compound concentration 1 uM.
Format: toxicity, cell-based
Method in brief: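 Imaging took place on a CQ1 microscope at 37°C and 5% CO2 once compound had been added to live cells stained at seeding with Hoechst33342, BioTracker Green Microtubule Cytoskeleton Dye, MitoTracker Red and Annexin V Alexa Fluor 680. CellPathfinder machine-learning gating classed cells as Hoechst high-intensity objects or normal cells, classed normal cells as having healthy, pyknosed or fragmented nuclei, and classed pyknosed cells as mitotic or apoptotic. Tubulin, mitochondrial-mass and membrane-permeability phenotypes are per cents of the healthy-nucleus cells.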

Structure (SMILES)	Population Apoptotic (%)	Population Fragmented Nuclei (%)	Population Healthy Nuclei (%)	Population Hoechst High Intensity Objects (%)	Population Membrane Permeable-Phenotype (%)	Population Mitochondria Different-Phenotype (%)	Population Normal (%)	Population Pyknosed Nuclei (%)	Population Tubulin-Different-Phenotype (%)	Total Cell Count
CN1CCC(C(=O)c2cccc(NC(=O)c3c(F)cc(F)cc3F)n2)CC1	90% and 57%	20%	70% and 71%	2% and 1%	8% and 9%	3% and 11%	97% and 98%	9% and 7%	5% and 6%	218 and 89
CC(C)c1noc(N2CCC(COc3ccc(-c4ccc(S(C)(=O)=O)cc4)nc3)CC2)n1 [GSK-1292263]	72% and 100%	27% and 16%	62% and 77%	2% and 1%	3% and 4%	2% and 0%	97% and 98%	10% and 5%	0% and 2%	177 and 114
COc1c(C)cc(NC(=O)c2nn(Cc3ccc(F)cc3)c3c2CN(C(=O)c2ccc[nH]2)C[C@]3(C)C(N)=O)cc1C	65% and 83%	22% and 21%	65% and 72%	2%	8%	3% and 12%	97%	12% and 6%	5% and 9%	247 and 102
COc1cc2ncnc(Nc3ccc(Oc4ccccc4)cc3C)c2cc1OC.Cl	43.18% and 56.25%	1.46% and 3.77%	89.4% and 86.16%	0%	0.23% and 2.92%	0.47% and 9.49%	100%	9.15% and 10.06%	0.47% and 0.73%	–

Same assay, conditions: human, 12 h, 1 µM, compound concentration 1 uM

Structure (SMILES)	Population Mitotic Cells (%)
COc1c(C)cc(NC(=O)c2nn(Cc3ccc(F)cc3)c3c2CN(C(=O)c2ccc[nH]2)C[C@]3(C)C(N)=O)cc1C	34% and 16%
COc1cc2ncnc(Nc3ccc(Oc4ccccc4)cc3C)c2cc1OC.Cl	56.82% and 43.75%

Same assay, conditions: human, 12 h, 10 µM, compound concentration 10 uM

Structure (SMILES)	Population Apoptotic (%)	Population Fragmented Nuclei (%)	Population Healthy Nuclei (%)	Population Hoechst High Intensity Objects (%)	Population Membrane Permeable-Phenotype (%)	Population Mitochondria Different-Phenotype (%)	Population Mitotic Cells (%)	Population Normal (%)	Population Pyknosed Nuclei (%)	Population Tubulin-Different-Phenotype (%)
CN1CCC(C(=O)c2cccc(NC(=O)c3c(F)cc(F)cc3F)n2)CC1	65% and 64%	27% and 14%	63% and 68%	1%	14% and 15%	13% and 18%	34% and 35%	98%	9% and 16%	12% and 15%
CC(C)c1noc(N2CCC(COc3ccc(-c4ccc(S(C)(=O)=O)cc4)nc3)CC2)n1 [GSK-1292263]	90% and 100%	31% and 20%	60% and 73%	2% and 0%	10%	6% and 8%	10% and 0%	97% and 100%	7% and 5%	6%
COc1c(C)cc(NC(=O)c2nn(Cc3ccc(F)cc3)c3c2CN(C(=O)c2ccc[nH]2)C[C@]3(C)C(N)=O)cc1C	33% and 60%	26% and 11%	43% and 66%	9% and 8%	77% and 54%	90% and 97%	66% and 39%	90% and 91%	29% and 21%	95% and 100%
COc1cc2ncnc(Nc3ccc(Oc4ccccc4)cc3C)c2cc1OC.Cl	37.93% and 21.21%	2.47% and 2.03%	81.64% and 75.68%	0.27% and 0%	11.74% and 10.71%	–	62.07% and 78.79%	99.73% and 100%	15.89% and 22.3%	14.09% and 5.36%

Same assay, conditions: human, 12 h, 10 µM, compound concentration 10 uM

Structure (SMILES)	Total Cell Count
CN1CCC(C(=O)c2cccc(NC(=O)c3c(F)cc(F)cc3F)n2)CC1	270 and 103
CC(C)c1noc(N2CCC(COc3ccc(-c4ccc(S(C)(=O)=O)cc4)nc3)CC2)n1 [GSK-1292263]	262 and 134
COc1c(C)cc(NC(=O)c2nn(Cc3ccc(F)cc3)c3c2CN(C(=O)c2ccc[nH]2)C[C@]3(C)C(N)=O)cc1C	223 and 119
COc1cc2ncnc(Nc3ccc(Oc4ccccc4)cc3C)c2cc1OC.Cl	366 and 148

Same assay, conditions: human, 24 h, 1 µM, compound concentration 1 uM

Structure (SMILES)	Population Apoptotic (%)	Population Fragmented Nuclei (%)	Population Healthy Nuclei (%)	Population Hoechst High Intensity Objects (%)	Population Membrane Permeable-Phenotype (%)	Population Mitochondria Different-Phenotype (%)	Population Mitotic Cells (%)	Population Normal (%)	Population Pyknosed Nuclei (%)	Population Tubulin-Different-Phenotype (%)
CN1CCC(C(=O)c2cccc(NC(=O)c3c(F)cc(F)cc3F)n2)CC1	85% and 72%	22% and 18%	67% and 71%	2% and 0%	4% and 6%	3% and 10%	14% and 27%	97% and 99%	9%	3% and 0%
CC(C)c1noc(N2CCC(COc3ccc(-c4ccc(S(C)(=O)=O)cc4)nc3)CC2)n1 [GSK-1292263]	63% and 66%	32% and 15%	57% and 77%	1% and 0%	5% and 2%	2%	36% and 33%	98% and 99%	9% and 6%	3% and 1%
COc1c(C)cc(NC(=O)c2nn(Cc3ccc(F)cc3)c3c2CN(C(=O)c2ccc[nH]2)C[C@]3(C)C(N)=O)cc1C	67% and 61%	16% and 17%	71% and 70%	5% and 0%	8% and 7%	6% and 2%	32% and 38%	94% and 99%	12% and 11%	7% and 6%
COc1cc2ncnc(Nc3ccc(Oc4ccccc4)cc3C)c2cc1OC.Cl	41.67% and 39.13%	2.08% and 5.24%	88.99% and 83.81%	0%	0.67% and 2.84%	0.67% and 6.25%	58.33% and 60.87%	100%	8.93% and 10.95%	0.67% and 1.7%

Same assay, conditions: human, 24 h, 1 µM, compound concentration 1 uM

Structure (SMILES)	Total Cell Count
CN1CCC(C(=O)c2cccc(NC(=O)c3c(F)cc(F)cc3F)n2)CC1	284 and 113
CC(C)c1noc(N2CCC(COc3ccc(-c4ccc(S(C)(=O)=O)cc4)nc3)CC2)n1 [GSK-1292263]	236 and 145
COc1c(C)cc(NC(=O)c2nn(Cc3ccc(F)cc3)c3c2CN(C(=O)c2ccc[nH]2)C[C@]3(C)C(N)=O)cc1C	265 and 111

Same assay, conditions: human, 24 h, 10 µM, compound concentration 10 uM

Structure (SMILES)	Population Apoptotic (%)	Population Fragmented Nuclei (%)	Population Healthy Nuclei (%)	Population Hoechst High Intensity Objects (%)	Population Membrane Permeable-Phenotype (%)	Population Mitochondria Different-Phenotype (%)	Population Mitotic Cells (%)	Population Normal (%)	Population Pyknosed Nuclei (%)	Population Tubulin-Different-Phenotype (%)
CN1CCC(C(=O)c2cccc(NC(=O)c3c(F)cc(F)cc3F)n2)CC1	82% and 66%	21% and 15%	68%	2% and 5%	8% and 10%	9% and 15%	17% and 33%	97% and 94%	9% and 15%	5% and 10%
CC(C)c1noc(N2CCC(COc3ccc(-c4ccc(S(C)(=O)=O)cc4)nc3)CC2)n1 [GSK-1292263]	92% and 66%	25% and 15%	65% and 75%	0% and 2%	10% and 6%	3% and 5%	–	99% and 97%	9% and 8%	3% and 2%
COc1c(C)cc(NC(=O)c2nn(Cc3ccc(F)cc3)c3c2CN(C(=O)c2ccc[nH]2)C[C@]3(C)C(N)=O)cc1C	66% and 65%	26% and 13%	41% and 53%	12% and 7%	46% and 49%	92% and 91%	33% and 34%	87% and 92%	31% and 33%	94% and 91%
COc1cc2ncnc(Nc3ccc(Oc4ccccc4)cc3C)c2cc1OC.Cl	64.1% and 26.19%	3.39% and 3.61%	79.01% and 71.08%	0%	8.57% and 6.78%	–	35.9% and 73.81%	100%	17.61% and 25.3%	10.29% and 10.17%

Same assay, conditions: human, 24 h, 10 µM, compound concentration 10 uM

Structure (SMILES)	Total Cell Count
CN1CCC(C(=O)c2cccc(NC(=O)c3c(F)cc(F)cc3F)n2)CC1	298 and 126
CC(C)c1noc(N2CCC(COc3ccc(-c4ccc(S(C)(=O)=O)cc4)nc3)CC2)n1 [GSK-1292263]	284 and 143
COc1c(C)cc(NC(=O)c2nn(Cc3ccc(F)cc3)c3c2CN(C(=O)c2ccc[nH]2)C[C@]3(C)C(N)=O)cc1C	216 and 123
COc1cc2ncnc(Nc3ccc(Oc4ccccc4)cc3C)c2cc1OC.Cl	443 and 166

Same assay, conditions: human, 48 h, 1 µM, compound concentration 1 uM

Structure (SMILES)	Population Apoptotic (%)	Population Fragmented Nuclei (%)	Population Healthy Nuclei (%)	Population Hoechst High Intensity Objects (%)	Population Membrane Permeable-Phenotype (%)	Population Mitochondria Different-Phenotype (%)	Population Mitotic Cells (%)	Population Normal (%)	Population Pyknosed Nuclei (%)	Population Tubulin-Different-Phenotype (%)
CN1CCC(C(=O)c2cccc(NC(=O)c3c(F)cc(F)cc3F)n2)CC1	100% and 89%	17% and 29%	70% and 57%	2% and 5%	4% and 12%	1% and 8%	0% and 10%	97% and 94%	11% and 13%	2% and 4%
CC(C)c1noc(N2CCC(COc3ccc(-c4ccc(S(C)(=O)=O)cc4)nc3)CC2)n1 [GSK-1292263]	77% and 90%	23% and 15%	69% and 74%	2% and 1%	3% and 6%	3% and 2%	22% and 10%	97% and 98%	6% and 10%	2% and 1%
COc1c(C)cc(NC(=O)c2nn(Cc3ccc(F)cc3)c3c2CN(C(=O)c2ccc[nH]2)C[C@]3(C)C(N)=O)cc1C	79% and 84%	18% and 15%	68% and 70%	2% and 5%	4% and 9%	3% and 4%	20% and 15%	97% and 94%	13%	2% and 5%
COc1cc2ncnc(Nc3ccc(Oc4ccccc4)cc3C)c2cc1OC.Cl	42.28% and 50%	3.36% and 3.22%	87.01% and 84.5%	0%	0.54% and 2.42%	0% and 6.23%	57.72% and 50%	100%	9.62% and 12.28%	0.63% and 1.38%

Same assay, conditions: human, 48 h, 1 µM, compound concentration 1 uM

Structure (SMILES)	Total Cell Count
CN1CCC(C(=O)c2cccc(NC(=O)c3c(F)cc(F)cc3F)n2)CC1	394 and 149
CC(C)c1noc(N2CCC(COc3ccc(-c4ccc(S(C)(=O)=O)cc4)nc3)CC2)n1 [GSK-1292263]	339 and 201
COc1c(C)cc(NC(=O)c2nn(Cc3ccc(F)cc3)c3c2CN(C(=O)c2ccc[nH]2)C[C@]3(C)C(N)=O)cc1C	365 and 152

Same assay, conditions: human, 48 h, 10 µM, compound concentration 10 uM

Structure (SMILES)	Population Apoptotic (%)	Population Fragmented Nuclei (%)	Population Healthy Nuclei (%)	Population Hoechst High Intensity Objects (%)	Population Membrane Permeable-Phenotype (%)	Population Mitochondria Different-Phenotype (%)	Population Mitotic Cells (%)	Population Normal (%)	Population Pyknosed Nuclei (%)	Population Tubulin-Different-Phenotype (%)
CN1CCC(C(=O)c2cccc(NC(=O)c3c(F)cc(F)cc3F)n2)CC1	85%	18% and 15%	69%	3%	8% and 16%	3% and 10%	14%	96%	12% and 14%	3% and 8%
CC(C)c1noc(N2CCC(COc3ccc(-c4ccc(S(C)(=O)=O)cc4)nc3)CC2)n1 [GSK-1292263]	87% and 83%	22% and 12%	68% and 77%	4% and 1%	6% and 5%	2% and 4%	12% and 16%	95% and 98%	9%	2% and 4%
COc1c(C)cc(NC(=O)c2nn(Cc3ccc(F)cc3)c3c2CN(C(=O)c2ccc[nH]2)C[C@]3(C)C(N)=O)cc1C	84% and 87%	31% and 22%	24% and 47%	17% and 9%	69% and 50%	85% and 81%	15% and 12%	82% and 90%	44% and 29%	90% and 80%
COc1cc2ncnc(Nc3ccc(Oc4ccccc4)cc3C)c2cc1OC.Cl	65.09% and 50%	6.98% and 4.76%	79.05% and 76.19%	0%	4.33% and 8.52%	–	34.91% and 50%	100%	13.97% and 19.05%	10.17% and 11.93%

Same assay, conditions: human, 48 h, 10 µM, compound concentration 10 uM

Structure (SMILES)	Total Cell Count
CN1CCC(C(=O)c2cccc(NC(=O)c3c(F)cc(F)cc3F)n2)CC1	398 and 189
CC(C)c1noc(N2CCC(COc3ccc(-c4ccc(S(C)(=O)=O)cc4)nc3)CC2)n1 [GSK-1292263]	354 and 189
COc1c(C)cc(NC(=O)c2nn(Cc3ccc(F)cc3)c3c2CN(C(=O)c2ccc[nH]2)C[C@]3(C)C(N)=O)cc1C	212 and 150
